Results published in PMC5815365 (Molecular pharmaceutics, 2016).
“And” between values parts separate entries of the source, which are not always exact repeats. Equal entries are not always repeated. Structures can show the parent of a compound that is named as a salt. Where two headings read alike, the source gives them in different places.

Tests used:
MCF-7 xenografts [1] = assay: In vivo NIRF imaging of tumor uptake in nude mice bearing MCF-7 xenografts; conditions: for retention of fluorescence in tumors: two days after injection
Procedure, shortened: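 Nude mice with estradiol-supported MCF-7 mammary fat-pad xenografts (about 150 mm3) received 17 nmol dye i.p. (n = 3). They were imaged under 2% isoflurane at serial time points up to 8 days on IVIS (Ex 740/Em 820 nm, auto exposure, F-stop 2). Tumor ROI radiance (p/s/cm2/sr) was background-subtracted using another body region and normalized to tumor volume.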

[2] = Partition coefficient in n-octanol and water, measured by NIR fluorescence; assay type: physicochemical; conditions: octanol–water partitioning measured with NIRF
Procedure, shortened: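 Compound (5 nmol) was shaken 10 min in 0.6 mL n-octanol plus 0.6 mL water (final 4.15 μM, within the linear fluorescence range), then centrifuged at 10,000 rpm for 5 min. Triplicate 100 μL aliquots of each layer were imaged on IVIS (Ex/Em 745/820 nm) as ROI average radiance. log P = log(octanol/water intensity), corrected by a per-probe solvent factor; mean and SD reported.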

MCF-7 xenografts [3] = assay: Ex vivo dye biodistribution analysis by NIRF of harvested tumors and organs; assay type: in vivo, mice; conditions: day 2 of injection
Procedure, shortened: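 Ovariectomized female athymic mice carried mammary fat-pad MCF-7 xenografts (5 million cells in Matrigel, estradiol:cholesterol 1:3 implants), grown to about 150 mm3. A separate cohort received 17 nmol dye i.p. After IVIS imaging, mice were killed by ketamine/xylazine overdose at each time point. Tumor, muscle, liver, lung, heart, kidneys and skin were rinsed, dried and IVIS-imaged; organ ROIs were normalized to tumor volume.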

LTED cells = assay: Cell viability / growth inhibition by cell number count; assay type: cell-based, human
Procedure, shortened: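 LTED cells (MCF-7-derived, phenol red-free medium, charcoal-dextran stripped FBS) seeded at 60,000/well in 6-well plates and grown 2 days at 37 °C. They were then exposed to test compound for 2–5 days with 0.1% final ethanol or DMSO vehicle. Cells were saline-rinsed, nuclei released with HEPES–MgCl2 and ZAP (ethylhexadecyldimethylammonium bromide/acetic acid) and Coulter-counted. Three independent repeats, normalized to 100% viability; dose–response curves gave IC50.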

[4] = Cell viability / growth inhibition in benign breast epithelial cells; assay type: cell-based; conditions: human, MCF-10A cells (benign breast epithelial cells)

SMILES | retention of fluorescence in tumors (MCF-7 xenografts [1]; 17 nmol/mouse) | log P [2] | fluorescence intensity in tumor tissue compared to muscle (MCF-7 xenografts [3]) [fold] | time of peak uptake (NIRF) (MCF-7 xenografts [1]; 17 nmol/mouse) | fluorescence intensity disappeared (MCF-7 xenografts [1]; 8 days after injection) [%] | IC50 (LTED cells; Homo sapiens, read-out: IC50 (cell growth inhibition), LTED cells) [µM] | IC50 (LTED cells; read-out: IC50 (cell growth inhibition), LTED cells) | inhibition of cells (LTED cells; up to 75 μM) | viability at 2 days, 50 µM [4] [%]
CC1(C)C(/C=C/C2=C(Cl)C(=C/C=C3\N(CCCCCC(=O)O)c4ccccc4C3(C)C)/CCC2)=[N+](CCCCCC(=O)O)c2ccccc21 [Compound 7] | retained in the tumors | 1.35 | 4.5 | – | – | – | – | – | –
CC1(C)C(=CC=C2CCCC(C=CC3=[N+](CCCCS(=O)(=O)[O-])c4ccccc4C3(C)C)=C2Cl)N(CCCCCC(=O)O)c2ccccc21 [Compound 5, 3H-Indolium, 2-[2-[3-[2-[1-(5-Carboxypentyl)-1,3-dihydro-3,3-dimethyl-2H-indol-2-ylidene]ethylidene]-2-chloro-1-cyclohexen-1-yl]ethenyl]-3,3-dimethyl-1-(4-sulfobutyl) Inner Salt] | retained in the tumors | 0.49 | 8.6 | about 30 h | 80 | – | – | – | –
CC1(C)C(/C=C/C2=C(Cl)C(=C\C=C3/N(CCCS(=O)(=O)[O-])c4ccccc4C3(C)C)/CCC2)=[N+](CCCS(=O)(=O)[O-])c2ccccc21.[Na+] [Compound 6, 3H-indolium, 2-[2-[2-chloro-3-[[1,3-dihydro-3,3-dimethyl-1-(3-sulfopropyl)-2H-indol-2-ylidene]ethylidene]-1-cyclohexen-1-yl]ethenyl]-3,3-dimethyl-1-(3-sulfopropyl)-, inner salt, sodium salt] | retained in the tumors | −1.13 | 6.3 | – | – | – | – | – | –
CC(C)=CCC/C(C)=C/CC/C(C)=C/CSc1ccccc1C(=O)O [FTS, S-trans-trans-farnesylthiosalicylic acid] | – | – | – | – | – | ~51.3 | ~51.8 µM and < 50 µM | 70–75% | ~100
